Consider 167 variants from the RNAGym collection of RNA variant scans (doi:10.1126/science.aae0568).

B1: tRNA (parent)
chain: GUUCCGUUGGCGUAAUGGUAACGCGUCUCCCUCCUAAGGAGAAGACUGCGGGUUCGAGUCCCGUACGGAACG

Fewer inactive variants are shown than the library holds.

This data set covers variants of B1. Nature of the data set: yeast fitness relative to wild type (ratio to wild type); higher = fitter; tRNA-Arg(CCU), competitive growth, 37 C, YPD. Put shortly: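 For this measurement, the tRNA-Arg(CCU) gene was varied by chemical synthesis at a 3% per-site mutation rate across 69 sites, and each variant was placed at the native genomic locus in Saccharomyces cerevisiae. The pooled strains went through a 24-hour competition in YPD at 37°C in six parallel replicates, with amplicons from start and end populations read by 100-nucleotide paired-end sequencing. Darwinian fitness relative to wild type followed from the change in each genotype's frequency. Genotypes needed ≥ 100 starting reads, and estimates < 0.5 were set to 0.5.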
For the variant C31U A42C G44A A45U, the yeast fitness is 0.55.

As to C31G C34U C55U G63A, the yeast fitness is not above 0.5.

For C31U C46A G58C, the yeast fitness was 0.645.

Take C31G A40U A45C: the yeast fitness worked out at 0.533.

On to C31U A37C U64A, for which the yeast fitness was not above 0.5.

For the variant C31G C34U G38A, the yeast fitness was determined as 0.53.

On to C31G A70G, for which the yeast fitness was 0.914.

C31U C49G G52A C62U: the yeast fitness was not above 0.5.

Regarding C31U A40G C46G A65G, the yeast fitness is not above 0.5.

Take C31G C55A: the yeast fitness was 0.605.

On to C31G C49U G50C A69U, for which the yeast fitness is not above 0.5.

Regarding C31U C34A A40G U59A, the yeast fitness came out at 0.566.

Consider C31U A40C G56A A57U, for which the yeast fitness was not above 0.5.

For the variant C31U A40G C61G, the yeast fitness was not above 0.5.

C31G C66G A69G: the yeast fitness was determined as 0.545.

C31G C62A A70C: the yeast fitness was determined as 0.54.

Consider C31U C62U, for which the yeast fitness is 0.907.

As to C31U C62A, the yeast fitness was found to be 0.776.

On to C31U C62G, for which the yeast fitness worked out at 0.949.

C31U C34A A45U C61U: the yeast fitness was not above 0.5.

Consider C31U A69U, for which the yeast fitness was determined as 0.999.

Consider C31U A69G, for which the yeast fitness turned out to be 0.924.

Regarding C31A G51C C60U G67A, the yeast fitness is not above 0.5.

As to C31U C66U, the yeast fitness is 1.03.

Consider C31G G38A G63U, for which the yeast fitness was not above 0.5.

For C31U C66U A69U, the yeast fitness stood at 0.807.

Take C31U A42G G50A: the yeast fitness turned out to be 0.629.

On to C31G C33U A37C A65U, for which the yeast fitness came to 0.538.

For C31G C62U A65G, the yeast fitness amounted to 0.71.

In the case of C31G G63C, the yeast fitness came to 0.614.

C31U G52C: the yeast fitness was 0.661.

Take C31U C60A: the yeast fitness came to 0.563.

In the case of C31U C60G, the yeast fitness was 0.696.

Take C31G G39A A70G: the yeast fitness is 0.553.

Take C31G C60G C62A: the yeast fitness came out at 0.624.

With C31A G56C A57G C62U, the yeast fitness was not above 0.5.

Take C31G C33U A37C A70U: the yeast fitness is not above 0.5.

Turning to C31G A37U C55G A57C, the yeast fitness turned out to be 0.541.

With C31U C33U A42C C49U, the yeast fitness is not above 0.5.

As to C31G C34G, the yeast fitness came to 0.629.

Take C31U A43C U54C A65C: the yeast fitness was not above 0.5.

As for C31G U32G C33U A70G, the yeast fitness is not above 0.5.

With C31U A36C G38A, the yeast fitness was 0.558.

Consider C31G G44C U53C A65U, for which the yeast fitness was not above 0.5.

Regarding C31G C49G C62U G67C, the yeast fitness was not above 0.5.

Turning to C31U A40C A65C, the yeast fitness came to 0.817.

C31G A40U: the yeast fitness is 0.998.

On to C31G A40C, for which the yeast fitness amounted to 0.718.

On to C31G U47G C49G C60U C62G, for which the yeast fitness is not above 0.5.

For the variant C31U A40U A70U, the yeast fitness was determined as 0.7.

On to C31G C34U A40C A69C, for which the yeast fitness is not above 0.5.

Take C31G G58C G67C: the yeast fitness worked out at 0.533.

Turning to C31G A45C C49A A70G, the yeast fitness is not above 0.5.

Regarding C31U C49U C60A G63C, the yeast fitness was not above 0.5.

On to C31G C33U U54G C55A, for which the yeast fitness is not above 0.5.

Regarding C31G C34U C55U G58A C61U, the yeast fitness was 0.586.

Turning to C31G G67C, the yeast fitness came out at 0.888.

For C31G G67A, the yeast fitness worked out at 0.859.

Consider C31G C55G U64C, for which the yeast fitness is not above 0.5.

As for C31G G56C, the yeast fitness amounted to 0.632.

On to C31G C33U A42C C66G, for which the yeast fitness was not above 0.5.

Take C31A U47C: the yeast fitness was determined as 0.767.

As for C31G G52A U59A, the yeast fitness was not above 0.5.

As for C31G A42G C49G, the yeast fitness was not above 0.5.

Regarding C31U A42G C62U, the yeast fitness is 0.583.

As to C31A G52C A57G, the yeast fitness is not above 0.5.

For the variant C31G A36C A42G G52A, the yeast fitness is not above 0.5.

Turning to C31G C33G A70U, the yeast fitness is not above 0.5.

On to C31U G38C G51A G56A, for which the yeast fitness was determined as 0.543.

Regarding C31G G56C C61A, the yeast fitness is not above 0.5.

As to C31G A42G A65U G67C, the yeast fitness was not above 0.5.

C31A G48C U54C C61A A70G: the yeast fitness was not above 0.5.

As to C31G U32C A37U A69C, the yeast fitness was not above 0.5.

Consider C31U C34G A42C U47G A65C C66U, for which the yeast fitness is not above 0.5.

As to C31U A37C A43U G50C A57G, the yeast fitness worked out at 0.586.

In the case of C31U C34A A40G, the yeast fitness was not above 0.5.

In the case of C31G C34U A57U, the yeast fitness amounted to 0.561.

C31G A65U A70G: the yeast fitness was found to be 0.589.

For the variant C31U A45U G56C, the yeast fitness is not above 0.5.

C31U A36G A57U: the yeast fitness was not above 0.5.

Turning to C31U A70G, the yeast fitness is 1.1.

For C31U A45G, the yeast fitness stood at 0.932.

For C31U G52C A57C, the yeast fitness was not above 0.5.

For the variant C31U C49G A69C, the yeast fitness was determined as 0.636.

For C31U A57C G58A A69G, the yeast fitness was found to be 0.554.

For the variant C31G G48A U59C, the yeast fitness came out at 0.793.

With C31U C60G G67A, the yeast fitness is not above 0.5.

For the variant C31G C34U A40C G63C, the yeast fitness is not above 0.5.

C31G C34U A42U A70C: the yeast fitness was not above 0.5.

Consider C31U G44C A69C, for which the yeast fitness was found to be 0.585.

Turning to C31U G44C A69U, the yeast fitness turned out to be 0.634.

Take C31U C46A A65C: the yeast fitness amounted to 0.73.

For the variant C31U C49G C61A, the yeast fitness was not above 0.5.

As to C31U C33G A65C G68A A69U, the yeast fitness was not above 0.5.

For the variant C31G A36C C46G G51C, the yeast fitness is 0.597.

Consider C31G G48A, for which the yeast fitness was 0.925.

C31U C33G C49A G51A: the yeast fitness amounted to 0.563.

Turning to C31U A36C A45C C61G, the yeast fitness is not above 0.5.

As for C31U A36U G51A A70U, the yeast fitness was found to be 0.693.

Consider C31U A43G C66U, for which the yeast fitness was found to be 0.724.

Take C31G A65U G67C: the yeast fitness is 0.567.

Consider C31U C33A G50A A65G, for which the yeast fitness was not above 0.5.

As for C31U A37G C62G, the yeast fitness worked out at 0.517.

Take C31A G50A: the yeast fitness was 0.791.

Turning to C31U G44A C46U, the yeast fitness was found to be 0.629.

As for C31G C61U G68A, the yeast fitness was not above 0.5.

For the variant C31U G41A, the yeast fitness was 0.959.

For the variant C31G C61A G67C, the yeast fitness was not above 0.5.

As to C31U A37C A43U G50C A69U, the yeast fitness was not above 0.5.

C31G C33U A42G U64C A65G: the yeast fitness was not above 0.5.

Consider C31U G44C, for which the yeast fitness turned out to be 0.826.

C31U C66U G67A: the yeast fitness stood at 0.596.

With C31U A37G U54A, the yeast fitness was not above 0.5.

As to C31G G41C G50C, the yeast fitness amounted to 0.533.

As to C31U A45U A69U, the yeast fitness was 1.

As to C31A U47C A69U, the yeast fitness is not above 0.5.

Take C31U A43U: the yeast fitness stood at 1.11.

With C31U A43C, the yeast fitness is 1.17.

C31U A37C G63A: the yeast fitness is not above 0.5.

For the variant C31G A37G, the yeast fitness came to 0.79.

Consider C31U G44A A45U U47C, for which the yeast fitness was 0.607.

On to C31U A36U A45C C62U, for which the yeast fitness was not above 0.5.

With C31A U35A A36U U47C C55U, the yeast fitness was 0.518.

Consider C31A U59C, for which the yeast fitness was determined as 0.767.

For the variant C31G A37U G48C, the yeast fitness was determined as 0.528.

As to C31G U35A, the yeast fitness was found to be 0.659.

As for C31G C34U G56A G58C, the yeast fitness is not above 0.5.

Turning to C31G C66A, the yeast fitness is 0.702.

As for C31G A45U, the yeast fitness was 0.987.

For C31G A45C, the yeast fitness was 0.864.

For the variant C31G U32A U53G, the yeast fitness was 0.646.

C31G C34U A42U: the yeast fitness was 0.612.

Turning to C31G C61A, the yeast fitness amounted to 0.65.

C31U C46U G51A A65C: the yeast fitness came to 0.643.

Consider C31A G58C, for which the yeast fitness worked out at 0.894.

For the variant C31U G48A C61G C62A, the yeast fitness was found to be 0.602.

As for C31U C34U, the yeast fitness turned out to be 0.748.

With C31U C34G, the yeast fitness worked out at 0.591.

Regarding C31G C33A C66A, the yeast fitness came to 0.734.

On to C31U C55U, for which the yeast fitness came to 0.72.

In the case of C31U C55G, the yeast fitness was 0.629.

As for C31G U47A, the yeast fitness amounted to 0.847.

C31G A40G C46A U54C C55G: the yeast fitness was not above 0.5.

Take C31U C55G U59A: the yeast fitness is not above 0.5.

On to C31G A37G U54A, for which the yeast fitness amounted to 0.681.

Take C31G G51C C66U: the yeast fitness came out at 0.566.

In the case of C31A G63C, the yeast fitness worked out at 0.62.

As to C31A G63A, the yeast fitness is 0.676.

Consider C31G U59G, for which the yeast fitness came to 0.734.

With C31G U59C, the yeast fitness came to 0.871.

Take C31G A37C G50A A65C: the yeast fitness is not above 0.5.

For the variant C31A U53C, the yeast fitness was 0.571.

For the variant C31U A40G A42C G44A A45U, the yeast fitness is not above 0.5.

Take C31U G38A: the yeast fitness worked out at 0.81.

On to C31G A45G C60G, for which the yeast fitness was not above 0.5.

Turning to C31U C33A A69U, the yeast fitness is not above 0.5.

Consider C31U A37U C60G, for which the yeast fitness was not above 0.5.

With C31U A43U G48A A57U G67C, the yeast fitness is not above 0.5.

For C31G U54C, the yeast fitness is 0.798.

As for C31U A37G A45C C62G, the yeast fitness was determined as 0.593.

On to C31G C33G G39C, for which the yeast fitness was 0.508.

As to C31A G50C A70G, the yeast fitness was not above 0.5.

For the variant C31G A37C A57U, the yeast fitness was not above 0.5.

Turning to C31U A65U, the yeast fitness is 0.955.

For the variant C31G C62U, the yeast fitness was found to be 1.07.

Consider C31U C33A C62U, for which the yeast fitness is not above 0.5.

C31G A42U G58C: the yeast fitness is 0.538.
